Compound activity: PubChem BioAssay, several laboratories
Most compounds without a hit are left out; they make up all but 0.84% or so of the library.
MT1-MMP act inh – MT1-MMP (human) activation inhibition; 360,000 tested, 0.061% active; GFP/RFP ratio change, % at 20 µM; AID 651647; HT1080 RFP-PRO-GFP cells, GFP/RFP ratio fluorescence, overnight; percent of plate control window, DMSO zero;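 active = GFP/RFP ratio change of at least 30% with cell ATP level not reduced by more than half and red fluorescence within 50% of control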
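Read-out: GFP/RFP fluorescence ratio; Test system: RFP-PRO-GFP reporter HT1080 cells; Compound dosing: single-point 20 µM compound, 1% DMSO; Times: overnight compound exposure at 37 °C.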
Tn6 DDE FP – disrupts Tn6 cyclic peptide binding to fibrin D-Dimer-E complex | 370,000 tested, 0.21% active | AID 720509 | Fibrin DD(E) TRITC-Tn6 fluorescence polarization displacement | P02675 | inhibition, % at 8.3 µM;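 active = inhibition above a per-campaign cutoff: mean of compounds within control limits plus 3 SD, cut at about 15% in these data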
Target sequence (P02675 whole entry, looked up): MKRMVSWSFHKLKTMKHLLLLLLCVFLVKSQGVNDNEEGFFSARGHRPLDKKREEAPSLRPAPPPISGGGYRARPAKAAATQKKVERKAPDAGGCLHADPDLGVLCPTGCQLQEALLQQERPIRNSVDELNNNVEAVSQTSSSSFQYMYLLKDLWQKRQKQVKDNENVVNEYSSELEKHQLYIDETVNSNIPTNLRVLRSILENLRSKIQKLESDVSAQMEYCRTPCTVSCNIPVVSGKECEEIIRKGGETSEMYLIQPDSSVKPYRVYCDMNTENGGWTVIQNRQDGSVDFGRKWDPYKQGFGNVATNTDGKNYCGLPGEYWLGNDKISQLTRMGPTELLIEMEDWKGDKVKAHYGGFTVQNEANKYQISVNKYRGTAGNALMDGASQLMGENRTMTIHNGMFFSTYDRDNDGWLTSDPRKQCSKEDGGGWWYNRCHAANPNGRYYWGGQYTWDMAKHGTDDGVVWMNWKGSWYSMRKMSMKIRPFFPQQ
SKN-1 block – blocks SKN-1 activity in C. elegans. C. elegans VP596 Pgst-4::GFP/RFP ratio, acrylamide-induced, 24 h. inhibition, % at 21.8 µM. 360,000 tested, 0.49% active;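 active = interference check ratio from 0.5 to 1.5 plus GFP to RFP signal ratio inhibition reaching or exceeding a fixed threshold, cut at about 30% in these data, passing the limit was not always enough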
DDE Tn7 FP inh – inhibitors of Tn7 peptide binding to human fibrin DD(E); P02675; FP displacement of FITC-Tn7 peptide from fibrin DD(E); 0% = median of compound wells per plate; inhibition, % at 8.3 µM; 370,000 tested, 0.13% active;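 active = inhibition above the mean of compounds falling within the control limits plus 3 SD of them, cut at about 14% in these data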
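Test system – human fibrin DD(E) · Times – 10 min preincubation, 3 h with tracer, room temperature · Detection – fluorescence polarization of the labelled Tn7 tracer · Measure – percent inhibition normalized to high-control wells · Benchmarks – high control wells with 10 µM unlabelled Aha-Tn7 peptide (full inhibition) · Repeats – singlicate testing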
DDE Tn6 FP ctr – DD(E)-Tn6 binding inhibition, counter-screen; 680 tested, 2% active; shares compounds with Tn6 DDE FP; AID 720621; Fibrin DD(E), TRITC-Tn6 fluorescence polarization displacement; 0% = median of compound wells, not DMSO; inhibition, % at 8.3 µM;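 active = inhibition above the mean of test compounds lying between the control limits plus 3 SD of those, cut at about 14% in these data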
Tn6 DDE conf – confirmation of inhibitors of Tn6 binding to human fibrin DD(E); shares compounds with Tn6 DDE FP; FP displacement of TRITC-Tn6 peptide from DD(E); 0% = per-plate median of test wells; inhibition, % at 8.3 µM; 680 tested, 10% active; AID 720631;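 active = inhibition above the mean of compounds lying within the control limits plus 3 SD, cut at about 16% in these data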
Of the large screens only hits and unclear results are named; the others gave an inactive call (follow-up assays come after a bar, where shown).

O=C(c1ccco1)N1CCN(c2ccc(F)cc2)CC1	none
O=[N+]([O-])c1ccc(NN=C(Oc2ccccc2)c2ccc([N+](=O)[O-])cc2)cc1	none
COc1ccc([C@H]2C[C@@H](O)C[C@@H](CCn3cc(-c4ccccc4)nn3)O2)cc1	none
O=C(CSc1ccc(Br)c2cccc(Cl)c12)Nc1ccc(S(=O)(=O)Nc2nccs2)cc1	Tn6 DDE FP 27 | DDE Tn6 FP ctr inactive | Tn6 DDE conf inactive
Cc1ccc(O)c(N=Nc2ccccc2)n1	Tn6 DDE FP 16 | DDE Tn6 FP ctr inactive | Tn6 DDE conf inactive
CC1CCN(C(=O)COC(=O)Cc2c[nH]c3ccccc23)CC1	Tn6 DDE FP 21 | DDE Tn6 FP ctr inactive | Tn6 DDE conf inactive
Cn1cc(CCOCc2ccccn2)c2ccccc21	none (no result: MT1-MMP act inh, SKN-1 block)
CCN1CCN(c2ccc(S(=O)(=O)N3CCCCC3)cc2NC(=O)/C=C/c2cccc(OC)c2OC)CC1	Tn6 DDE FP 16 | DDE Tn6 FP ctr inactive | Tn6 DDE conf inactive
C/C=C/c1ccccc1OCCCN1CCC(C(O)(c2ccccc2)c2ccccc2)CC1	none (no result: MT1-MMP act inh, SKN-1 block)
CC(NC(=O)Nc1ccc(O)cc1)(C(F)(F)F)C(F)(F)F	Tn6 DDE FP 29 | DDE Tn6 FP ctr inactive | Tn6 DDE conf inactive
CCCCOc1ccc(C(=O)NC)cc1	SKN-1 block 28
N#CC(C#N)=c1ccc2c(c1)NC1(CCCCC1)N=2	Tn6 DDE FP 42 | DDE Tn6 FP ctr inactive | Tn6 DDE conf 34
Oc1ccccc1C1CC(c2cccs2)=NC(c2cccc(Br)c2)N1 (stereo not given)	Tn6 DDE FP 105 | DDE Tn6 FP ctr inactive | Tn6 DDE conf inactive
O=C1N[C@@H](c2ccccc2)COC(=O)[C@@H](Cc2ccc(F)cc2)CC/C=C/C[C@H]1CC(=O)N(CCO)Cc1ccccc1	none
COc1cc(OC)cc(C(=O)NCc2ccc3c(c2)cc(C)n3C)c1	none
Cc1cc(C(=O)N2CCC2(C)C(=O)NCCC#N)nn1C (stereo not given)	none
COc1ccccc1C1CC(c2ccc(NS(C)(=O)=O)cc2)=NN1S(=O)(=O)c1ccccc1 (stereo not given)	none
COc1ccc(N)c2c1C(=O)c1ccccc1C2=O	Tn6 DDE FP 72 | DDE Tn6 FP ctr inactive | Tn6 DDE conf 58
Cc1ccc2[nH]c(=O)c(-c3noc(C(C)C)n3)cc2c1	Tn6 DDE FP 17 | DDE Tn6 FP ctr inactive | Tn6 DDE conf inactive
CCCCCCCCN1C(=O)[C@@H](CC(=O)NCCCOC)C[C@@]2(C(=O)OC)C1=C[C@H](C(C)(C)C)O[C@@H]2C	none (no result: MT1-MMP act inh, SKN-1 block)
CC1=CC(=O)C=CC1=Nc1ccc(N(C)C)cc1	Tn6 DDE FP 22 | DDE Tn6 FP ctr inactive | Tn6 DDE conf inactive
COc1cc(CN2CCN(Cc3ccc(C(F)(F)F)cc3)CC2)cc(OC)c1OC	none
CCc1nc(-c2cc3ccc(C)cc3[nH]c2=O)no1	none
C#CCn1c(S(=O)(=O)Cc2ccccc2Cl)nc(-c2ccccc2)c1-c1ccccc1	Tn6 DDE FP 16 | DDE Tn6 FP ctr inactive | Tn6 DDE conf inactive
Cc1c([N+](=O)[O-])oc2c1C(=O)NCCC2	none
O=C1/C(=C\c2cc([N+](=O)[O-])ccc2O)SC(=S)N1Cc1ccc(Cl)cc1	Tn6 DDE FP 17 | DDE Tn6 FP ctr inactive | Tn6 DDE conf inactive
Nc1ccc(O)c2c1C(=O)c1ccccc1C2=O	Tn6 DDE FP 130 | DDE Tn6 FP ctr inactive | Tn6 DDE conf 102
Fc1ccccc1-c1nnc2c3ccccc3nc(N3CCOCC3)n12	Tn6 DDE FP 15 | DDE Tn6 FP ctr inactive | Tn6 DDE conf inactive
O=c1c2cccnc2[nH]c(=S)n1CCCN1CCN(c2ccccc2F)CC1	Tn6 DDE FP 17 | DDE Tn6 FP ctr inactive | Tn6 DDE conf inactive
CCN1CC2=C(OC(N)=C(C#N)C2c2ccccc2)/C(=C\c2ccccc2)C1 (stereo not given)	Tn6 DDE FP 25 | DDE Tn6 FP ctr inactive | Tn6 DDE conf inactive
COc1cc(C=NN2CCN(C(c3ccccc3)c3ccccc3)CC2)cc(OC)c1OC(C)=O	none (no result: MT1-MMP act inh, SKN-1 block)
COc1cc2c(cc1[N+](=O)[O-])-c1ccccc1C2	none
CCCCCCCCN1C(=O)[C@@H](CC(=O)NCCC(C)C)C[C@@]2(C(=O)OC)C1=C[C@H](C(C)(C)C)O[C@@H]2C	Tn6 DDE FP 16 (no result: MT1-MMP act inh, SKN-1 block) | DDE Tn6 FP ctr inactive | Tn6 DDE conf inactive
O=C(COCc1ccncc1)N1CCN(c2ccc(F)cc2Cl)CC1	none (no result: MT1-MMP act inh, SKN-1 block)
Clc1ccc(Cl)c(-c2nc(-c3ccncc3)no2)c1	none
CCOC(=O)N1CCN(C(=O)C[C@H]2C(=O)N(CCCOC)C3=CCCC[C@@]32C(=O)OCC)CC1	Tn6 DDE FP 15 (no result: MT1-MMP act inh, SKN-1 block) | DDE Tn6 FP ctr inactive | Tn6 DDE conf inactive
Cc1c(Cl)cccc1NC(=S)N1CCC(N(C)CC2CCCO2)CC1 (stereo not given)	none
CC(C)(C)c1ccc(-c2nnc(SCC(=O)Nc3cccc4ccccc34)n2Cc2ccco2)cc1	none (no result: MT1-MMP act inh, SKN-1 block)
Oc1ccc(C[C@H]2CNC(=S)N2C[C@H]2CCCN2C[C@H](Cc2ccccc2)N2C[C@H](Cc3ccc(O)cc3)N(CCc3ccccc3)C2=S)cc1	Tn6 DDE FP 17 | DDE Tn6 FP ctr inactive | Tn6 DDE conf inactive
COc1ccc(N=Nc2nc(-c3ccccc3)c(-c3ccccc3)[nH]2)cc1	none
C#CCn1c(S(=O)(=O)Cc2ccc(C)cc2)nc(-c2ccccc2)c1-c1ccccc1	none
COc1ccc(S(=O)(=O)N(C)C[C@@H]2Oc3c(NC(=O)Nc4cccc5ccccc45)cccc3C(=O)N([C@@H](C)CO)C[C@H]2C)cc1	none (no result: MT1-MMP act inh, SKN-1 block)
Cc1cc(O)ccc1N/C=C1\CCCC1=O	Tn6 DDE FP 30 | DDE Tn6 FP ctr inactive | Tn6 DDE conf inactive
Cc1nn(-c2ccc(F)cc2)c2c1cc(C#N)c1nc3ccccc3n12	Tn6 DDE FP 16 | DDE Tn6 FP ctr inactive | Tn6 DDE conf inactive
O=C(Nc1ccc(NC(=O)c2ccc(S(=O)(=O)c3ccccc3)cc2)cc1)c1ccccc1	none
CCN(CCN(C)C)C(=O)c1ccc2c(c1NCCO)C(=O)c1ccccc1C2=O	none
O=C(NC1CCC1)c1ccc(C#Cc2cccc(F)c2)nc1	none (no result: MT1-MMP act inh, SKN-1 block)
COc1ccc(-n2c(COc3ccccc3)nnc2SCc2nc3ccccc3[nH]2)cc1	Tn6 DDE FP 18 (no result: MT1-MMP act inh, SKN-1 block) | DDE Tn6 FP ctr inactive | Tn6 DDE conf inactive
CCn1cc(C2=NC(C(C)C)CO2)c2ccccc21 (stereo not given)	none
O=C1OC(c2ccccc2)(c2ccccc2)c2ccsc21	Tn6 DDE FP 16 | DDE Tn6 FP ctr inactive | Tn6 DDE conf inactive
Nn1c(SCC(=O)N2CCOCC2)nnc1-c1cc(-c2ccc(F)cc2)n[nH]1	Tn6 DDE FP 16 (no result: MT1-MMP act inh, SKN-1 block) | DDE Tn6 FP ctr inactive | Tn6 DDE conf inactive
